Experimental data taken from ChEMBL document CHEMBL3272100, “3-Aminotetrahydrocarbazoles as a new series of central nervous system agents” (1977).
Active and inactive are the calls of the source.

What follows are molecules tested on Mus musculus (assay: Antidepressant activity in Swiss-Webster mouse assessed as prevention of reserpine-induced ptosis at 30 to 50 mg/kg, ip).
Assay type: functional, organism-based

| Structure (SMILES) | Activity |
| --- | --- |
| CN(C)C1CCc2[nH]c3c(F)cc(F)cc3c2C1 (stereo not drawn) [FLUCINDOLE] | inactive |

These molecules were tested on Mus musculus (assay: Antidepressant activity in Swiss-Webster mouse assessed as prevention of reserpine-induced ptosis at 50 mg/kg, ip).
Assay type: functional, organism-based
Set-up: dose 50 mg/kg

| Structure (SMILES) | Activity |
| --- | --- |
| CN(C)C1CCc2[nH]c3cc(F)ccc3c2C1 (stereo not drawn) | inactive |
| COc1cc2[nH]c3c(c2cc1OC)CC(N(C)C)CC3 (stereo not drawn) | inactive |
| c1ccc2c3c([nH]c2c1)CCC(N1CCCC1)C3 (stereo not drawn) | inactive |
| COc1cc(C(=O)OCCn2c3c(c4ccccc42)CC(N(C)C)CC3)cc(OC)c1OC (stereo not drawn) | inactive |
| CN(C)C1CCc2[nH]c3ccc(OCc4ccccc4)cc3c2C1 (stereo not drawn) | inactive |
| c1ccc2c3c([nH]c2c1)CCC(N1CCCCC1)C3 (stereo not drawn) | inactive |
| CN(C)C1CCc2[nH]c3ccc(F)cc3c2C1 (stereo not drawn) | inactive |
| CN(C)C1CCc2[nH]c3c(O)cccc3c2C1 (stereo not drawn) | inactive |
| Cc1ccc2[nH]c3c(c2c1)CC(N(C)C)CC3 (stereo not drawn) | inactive |
| Cc1cc2[nH]c3c(c2cc1C)CC(N(C)C)CC3 (stereo not drawn) | Active |
| Cc1cc(C)c2[nH]c3c(c2c1)CC(N(C)C)CC3 (stereo not drawn) | inactive |
| c1ccc2c3c([nH]c2c1)CCC(N1CCOCC1)C3 (stereo not drawn) | inactive |
| CN(C)C1CCc2[nH]c3c(-c4ccccc4)cccc3c2C1 (stereo not drawn) | Active |
| CCOC(=O)CCn1c2c(c3ccccc31)CC(N(C)C)CC2 (stereo not drawn) | inactive |
| CN(Cc1ccccc1)C1CCc2[nH]c3c(F)cc(F)cc3c2C1 (stereo not drawn) | inactive |
| CSc1cccc2c3c([nH]c12)CCC(N(C)C)C3 (stereo not drawn) | inactive |
| CN(C)C1CCc2[nH]c3c(Cl)cc(Cl)cc3c2C1 (stereo not drawn) | inactive |
| Cc1cc(C)c2c3c([nH]c2c1)CCC(N(C)C)C3 (stereo not drawn) | Active |
| CN(C)C1CCc2c(c3ccccc3n2CCC(=O)O)C1 (stereo not drawn) | inactive |
| CN(C)C1CCc2[nH]c3c(F)cccc3c2C1 (stereo not drawn) | inactive |
| CNC1CCc2[nH]c3cc(C)ccc3c2C1 (stereo not drawn) | Active |
| NC1CCc2[nH]c3c(F)cc(F)cc3c2C1 (stereo not drawn) | inactive |

| Structure (SMILES) | Activity |
| --- | --- |
| CNC1CCc2[nH]c3c(F)cc(F)cc3c2C1 (stereo not drawn) | inactive |
| Fc1cc(F)c2[nH]c3c(c2c1)CC(N1CCCCC1)CC3 (stereo not drawn) | inactive |
| CCc1cccc2[nH]c3c(c12)CC(N(C)C)CC3 (stereo not drawn) | Active |
| COc1cccc2c3c([nH]c12)CCC(N(C)C)C3 (stereo not drawn) | inactive |
| Cc1cccc2c3c([nH]c12)CCC(N(C)C)C3 (stereo not drawn) | inactive |
| c1ccc(N2CCN(C3CCc4[nH]c5ccccc5c4C3)CC2)cc1 (stereo not drawn) | inactive |
| CN(C)C1CCc2[nH]c3c(C(F)(F)F)cccc3c2C1 (stereo not drawn) | inactive |
| CN(C)C1CCc2[nH]c3c(Cl)c(Cl)ccc3c2C1 (stereo not drawn) | Active |
| CN(C)C1CCc2[nH]c3c(Br)cccc3c2C1 (stereo not drawn) | inactive |
| CN(C)C1CCc2[nH]c3ccc(C(=O)O)cc3c2C1 (stereo not drawn) | inactive |
| CN(C)C1CCc2[nH]c3c(OCc4ccccc4)cccc3c2C1 (stereo not drawn) | inactive |
| CN(C)C1CCc2[nH]c3ccc(O)cc3c2C1 (stereo not drawn) | Active |
| CN(C)C1CCc2c(c3ccccc3n2CC(=O)O)C1 (stereo not drawn) | inactive |
| CN(C)C1CCc2[nH]c3cc(O)ccc3c2C1 (stereo not drawn) | inactive |
| CN(C)C1CCc2[nH]c3c(Cl)cccc3c2C1 (stereo not drawn) | inactive |
| CCN(CC)CCNC1CCc2[nH]c3ccccc3c2C1 (stereo not drawn) | inactive |
| C=CCn1c2c(c3ccccc31)CC(N(C)C)CC2 (stereo not drawn) | inactive |
| CN(C(=O)c1ccccc1)C1CCc2[nH]c3c(F)cc(F)cc3c2C1 (stereo not drawn) | inactive |
| Cc1ccc(Cl)c2[nH]c3c(c12)CC(N(C)C)CC3 (stereo not drawn) | Active |
| CN(C)C1CCc2[nH]c3ccc(Oc4ccccc4)cc3c2C1 (stereo not drawn) | inactive |
| Cc1cccc2c1c1c(n2C)CCC(N(C)C)C1 (stereo not drawn) | Active |

The molecules below were run on Rattus norvegicus (assay: Antipsychotic activity in Sprague-Dawley rat assessed as prevention of d-amphetamine-induced stereotyped behavior at 32 mg/kg, po measured for 1 min after 90, 100, and 110 mins injection of amphetamine).
Assay type: functional, organism-based
Set-up: dose 32 mg/kg
Summary of the method: (§1)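 Male Sprague-Dawley rats, 100-130 g, given compound orally at graded doses (free base), starting at 32 mg/kg, 4 h before d-amphetamine sulfate sc at 3.7 mg/kg (free base). One-minute observations at 90, 100 and 110 min. ED50 with confidence limits calculated.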

| Structure (SMILES) | Activity |
| --- | --- |
| Cc1cccc2[nH]c3c(c12)CC(N(C)C)CC3 (stereo not drawn) | inactive |
| CN(C)CCCN1c2ccccc2CCc2ccccc21 | inactive |

What follows are molecules tested on Mus musculus (assay: Antidepressant activity in Swiss-Webster mouse assessed as prevention of reserpine-induced ptosis at 30 mg/kg, ip).
Assay type: functional, organism-based
Set-up: dose 30 mg/kg

| Structure (SMILES) | Activity |
| --- | --- |
| CN(C)C1CCc2[nH]c3cccc(C(F)(F)F)c3c2C1 (stereo not drawn) | Active |
| Cc1cc(Cl)cc2[nH]c3c(c12)CC(N(C)C)CC3 (stereo not drawn) | Active |
| COc1ccc(Cl)c2c3c([nH]c12)CCC(N(C)C)C3 (stereo not drawn) | Active |
| COc1ccc2c3c([nH]c2c1)CCC(N(C)C)C3 (stereo not drawn) | Active |
| Cc1ccc(C)c2c3c([nH]c12)CCC(N(C)C)C3 (stereo not drawn) | Active |
| NC1CCc2[nH]c3ccccc3c2C1 (stereo not drawn) | Active |
| CCn1c2c(c3ccccc31)CC(N(C)C)CC2 (stereo not drawn) | Active |
| CCOC(=O)c1cccc2[nH]c3c(c12)CC(N(C)C)CC3 (stereo not drawn) | Active |
| CNC1CCc2[nH]c3ccccc3c2C1 (stereo not drawn) | Active |
| CN(C)C1CCc2[nH]c3c(F)cc(F)cc3c2C1 (stereo not drawn) [FLUCINDOLE] | inactive |

What follows are molecules tested on Mus musculus (assay: Antidepressant activity in Swiss-Webster mouse assessed as prevention of reserpine-induced ptosis at 10 to 50 mg/kg, ip).
Assay type: functional, organism-based

| Structure (SMILES) | Activity |
| --- | --- |
| Cc1cccc2[nH]c3c(c12)CC(N(C)C)CC3 (stereo not drawn) | Active |
| CN(C)C1CCc2[nH]c3ccccc3c2C1 (stereo not drawn) [CYCLINDOLE] | Active |
| CN(C)CCCN1c2ccccc2CCc2ccccc21 | Active |

These molecules were tested on Rattus norvegicus (assay: Antipsychotic activity in po dosed Sprague-Dawley rat assessed as prevention of d-amphetamine-induced stereotyped behavior measured for 1 min after 90, 100, and 110 mins injection of amphetamine).
Assay type: functional
Summary of the method: as §1

| Structure (SMILES) | ED50 [mg/kg] |
| --- | --- |
| CN(C)CCCN1c2ccccc2Sc2ccc(Cl)cc21 [CHLORPROMAZINE] | 8.6 |
| CN(C)C1CCc2[nH]c3ccccc3c2C1 (stereo not drawn) [CYCLINDOLE] | 10.3 |
| CN(C)C1CCc2[nH]c3c(F)cc(F)cc3c2C1 (stereo not drawn) [FLUCINDOLE] | 1.4 |

What follows are molecules tested on Mus musculus (assay: Antidepressant activity in Swiss-Webster mouse assessed as prevention of reserpine-induced ptosis at 1 to 50 mg/kg, ip).
Assay type: functional, organism-based
Summary of the method: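 Male Swiss-Webster mice (18-24 g) given test compounds intraperitoneally at 50, 30, 10, 1 and 0.5 mg/kg (free base), then scored for reserpine-induced ptosis. Active means a statistically significant decrease in ptosis (p < 0.05, two-tailed).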

| Structure (SMILES) | Activity |
| --- | --- |
| CN(C)CCCN1c2ccccc2Sc2ccc(Cl)cc21 [CHLORPROMAZINE] | inactive |

The molecules below were run on Mus musculus (assay: Antidepressant activity in Swiss-Webster mouse assessed as prevention of reserpine-induced ptosis at 10 mg/kg, ip).
Assay type: functional, organism-based
Set-up: dose 10 mg/kg

| Structure (SMILES) | Activity |
| --- | --- |
| CCCc1cccc2c3c([nH]c12)CCC(N(C)C)C3 (stereo not drawn) | Active |
| CN(C)C1CCc2c(c3ccccc3n2C)C1 (stereo not drawn) | inactive |
| CN(C)C1CCc2c(c3ccccc3n2Cc2ccccc2)C1 (stereo not drawn) | inactive |
| CN(C)CCCn1c2c(c3ccccc31)CC(N(C)C)CC2 (stereo not drawn) | inactive |
| Cc1cccc2[nH]c3c(c12)CC(N(C)C)CC3 (stereo not drawn) | Active |
| CCNC1CCc2[nH]c3ccccc3c2C1 (stereo not drawn) | inactive |
| CC(=O)NC1CCc2[nH]c3ccccc3c2C1 (stereo not drawn) | inactive |
| CN(C)C1CCc2[nH]c3ccccc3c2C1 (stereo not drawn) [CYCLINDOLE] | Active |
| CCOC(=O)Cn1c2c(c3ccccc31)CC(N(C)C)CC2 (stereo not drawn) | Active |
| CNC1CCc2[nH]c3cccc(C)c3c2C1 (stereo not drawn) | Active |
| Cc1ccc2c3c([nH]c2c1)CCC(N(C)C)C3 (stereo not drawn) | Active |
| CCCCNC1CCc2[nH]c3ccccc3c2C1 (stereo not drawn) | inactive |
| CCCNC1CCc2[nH]c3ccccc3c2C1 (stereo not drawn) | inactive |
| CN(C)CCn1c2c(c3ccccc31)CC(N(C)C)CC2 (stereo not drawn) | inactive |
| CCc1cccc2c3c([nH]c12)CCC(N(C)C)C3 (stereo not drawn) | Active |
| CN(C)C1CCc2c(c3ccccc3n2Cc2ccc(Cl)cc2)C1 (stereo not drawn) | inactive |
| Cc1ccc(F)c2[nH]c3c(c12)CC(N(C)C)CC3 (stereo not drawn) | Active |
| COc1ccc2[nH]c3c(c2c1)CC(N(C)C)CC3 (stereo not drawn) | inactive |
| Cc1cc(Cl)c2c3c([nH]c2c1)CCC(N(C)C)C3 (stereo not drawn) | Active |
| CN(C)C1CCc2[nH]c3cccc(F)c3c2C1 (stereo not drawn) | Active |
